# MBD2 inh = blocks human MBD2 binding to methylated DNA; Q9UBB5; TR-FRET, MBD2 binding to methylated oligonucleotide; inhibition, % at 4.4 µM; 370,000 tested, 0.31% active; in the data active = inhibition above about 13%
# NSD2 HMT inh = NSD2 (human) methyltransferase inhibition | inhibition, % at 12.5 µM | NSD2 peptide methylation, AlphaScreen, 120 min | O96028 | 310,000 tested, 0.54% active; in the data active = inhibition above about 50%
# CASP6 VEID inh = caspase-6 (human) enzyme inhibition. P55212. purified caspase-6, Z-VEID-R110 cleavage fluorescence. inhibition, % at 12.5 µM. 350,000 tested, 0.53% active. AID 686996;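 active = mean inhibition across replicates at least about 35%, with every replicate also reaching that limit, limit read from the data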;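 also: 0% = median of neutral control wells and 100% = no fluorescence left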
# LEDGF integ inh = blocks HIV-1 LEDGF/p75-dependent DNA integration; TR-FRET IN-LEDGF/p75 DNA integration, Eu/Cy5; inhibition, % at 3.7 µM; 370,000 tested, 0.64% active;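 active = inhibition above the screen-wide mean plus 3 SD, cut at about 13% in these data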;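 also: signal is the Cy5 over europium emission ratio at 671 and 618 nm; 0% = plate median of compound wells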
# TDP2 absorb = blocks human TDP2 phosphodiesterase activity; 370,000 tested, 0.34% active; inhibition, % at 12.8 µM; AID 720702; recombinant TDP2, T5PNP hydrolysis, p-nitrophenol absorbance 415 nm; O95551;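 active = inhibition above the mean of all tested compounds plus 3 SD, set per campaign, cut at about 25% in these data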;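 also: 0% = DMSO with enzyme and 100% = buffer with substrate but no TDP2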
#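 Material: recombinant human TDP2; quantity: TDP2 enzyme at 120 nM final; medium: Tris-HCl pH 7.5 with MgCl2; compound: single concentration, 12.8 µM nominal, with 1% DMSO; incubation: 2 h enzyme incubation at 37 °C; signal: epi absorbance; measure: percent inhibition; benchmarks: high control without enzyme, low control DMSO plus TDP2; repeats: singlicate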
# UHRF1 binding = blocks human UHRF1 binding to methylated DNA; Q96T88; UHRF1 binding to methylated oligo, TR-FRET; inhibition, % at 4.4 µM; 370,000 tested, 0.75% active; in the data active = inhibition above about 21%;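 also: UHRF1 SRA domain binding a hemimethylated CpG hairpin DNA probe; 0% = median of test compound wells and 100% = reference inhibitor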
# Target sequence (Q96T88 whole entry, looked up, the tested form may be a part): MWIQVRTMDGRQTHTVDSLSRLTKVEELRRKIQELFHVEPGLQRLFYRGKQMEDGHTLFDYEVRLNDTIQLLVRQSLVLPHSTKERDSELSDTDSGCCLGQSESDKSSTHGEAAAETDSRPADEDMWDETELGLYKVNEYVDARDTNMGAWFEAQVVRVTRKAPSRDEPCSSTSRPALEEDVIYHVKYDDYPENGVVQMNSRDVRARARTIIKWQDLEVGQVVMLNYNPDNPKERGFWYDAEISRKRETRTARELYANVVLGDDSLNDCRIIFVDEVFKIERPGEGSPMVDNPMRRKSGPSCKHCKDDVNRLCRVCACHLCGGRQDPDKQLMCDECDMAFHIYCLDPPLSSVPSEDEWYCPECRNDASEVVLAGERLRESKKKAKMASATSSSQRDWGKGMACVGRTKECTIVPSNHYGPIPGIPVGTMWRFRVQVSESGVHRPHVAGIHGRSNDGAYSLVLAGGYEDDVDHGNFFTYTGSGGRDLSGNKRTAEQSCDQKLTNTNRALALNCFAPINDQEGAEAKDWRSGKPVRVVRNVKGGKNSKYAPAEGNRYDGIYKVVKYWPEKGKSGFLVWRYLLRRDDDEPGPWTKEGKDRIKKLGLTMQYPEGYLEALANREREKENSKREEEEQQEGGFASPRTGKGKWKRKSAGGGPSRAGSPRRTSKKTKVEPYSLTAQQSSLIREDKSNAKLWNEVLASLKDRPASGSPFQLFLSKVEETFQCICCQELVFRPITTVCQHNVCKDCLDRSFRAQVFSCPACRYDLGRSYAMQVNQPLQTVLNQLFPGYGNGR
# IN multimer up = counter-screen for LEDGF/p75 integration inhibitors: HIV-1 integrase multimerization activators. AID 1053131. 2,000 tested, 17% active. activation, % at 7.7 µM. TR-FRET HIV-1 integrase multimerization, biochemical. shares compounds with LEDGF integ inh; in the data active = activation above about 8.9%
# TR-FRET interf = TR-FRET optical interference, LEDGF/p75 integration counter-screen | shares compounds with LEDGF integ inh | TR-FRET optical interference counterscreen, HIV-1 IN multimerization | inhibition, % at 7.7 µM | 2,000 tested, under 10 active | AID 1053135;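 active = inhibition above the mean over all tested compounds plus 3 SD, which no compound reached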;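 also: 0% = integrase with antibodies and DMSO and 100% = antibodies without integrase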
# IN-LEDGF confirm = confirmation of HIV-1 LEDGF/p75-dependent integration inhibitors. 2,000 tested, 36% active. shares compounds with LEDGF integ inh. TR-FRET LEDGF/p75-dependent HIV-1 integration, biochemical. inhibition, % at 3.7 µM. AID 1053136; in the data active = inhibition above about 14%
# An asterisk follows results filed as active; x = no result shown. Shown are actives, neighbours in structure and some others; about 1.8% of the full set was active somewhere.
SMILES,MBD2 inh,NSD2 HMT inh,CASP6 VEID inh,LEDGF integ inh,TDP2 absorb,UHRF1 binding,IN multimer up,TR-FRET interf,IN-LEDGF confirm
CN(C(=O)c1ccccc1OCc1ccc(F)cc1)c1c(N)n(Cc2ccccc2)c(=O)[nH]c1=O,1,0,0,55*,3,2,-1,7,-5
C[C@@H]1CN([C@H](C)CO)C(=O)c2cc(NC(=O)CCN3CCOCC3)ccc2O[C@@H]1CN(C)C(=O)Nc1ccc(F)cc1,x,x,3,x,x,x,x,x,x
Cc1cc(NC(=O)CSc2nc(-c3cccs3)cc(C(F)(F)F)n2)no1,-1,-3,x,-3,-5,2,x,x,x
COC(=O)\C(C(C)=O)=C(/C=C/C=C/N(C)C)N(C)C,0,5,x,34*,13,13,1,-5,10
O=C(NCCOc1ccccc1)C(=O)c1c[nH]c2ccccc12,-1,-2,0,30*,-9,0,3,-12,-5
CCCCCOC(=O)CC(C(=O)OCCCCC)N1CCCCC1 (stereo not drawn),3,6,x,14*,4,-3,0,1,-17
O=C(CN1CCOCC1)N1CCCc2ccccc21,2,-1,-1,1,11,-3,x,x,x
CNC[C@@H]1Oc2ccc(NS(=O)(=O)c3ccc(C)cc3)cc2CC(=O)N([C@H](C)CO)C[C@H]1C,x,x,-3,x,x,x,x,x,x
O=C(C[C@@H]1C[C@H]2c3cc(NC(=O)Nc4ccccc4)ccc3O[C@H]2[C@H](CO)O1)NC1CCCC1,x,x,5,x,x,x,x,x,x
COc1ccc(NC(=O)Nc2ccc3c(c2)C(=O)N([C@@H](C)CO)C[C@H](C)[C@@H](CN(C)C(=O)Nc2c(C)noc2C)OCCCC[C@H](C)O3)cc1,x,x,2,x,x,x,x,x,x
Cc1cc(O)c(Oc2cc(C)cc(O)c2O)c(O)c1,0,x,14,35*,3,1,6,-31,33*
C=CCNC(=S)N/N=C(\C)c1ccc(OC)cc1,10,-1,20,16*,-2,27*,1,-4,-10
Cc1ccc(S(=O)(=O)Nc2ccc3c(c2)CC(=O)N([C@H](C)CO)C[C@H](C)[C@H](CN(C)C(=O)Nc2ccccc2)O3)cc1,x,x,0,x,x,x,x,x,x
O=C(Cc1ccc(Br)cc1)NNC(=O)c1cccs1,3,-4,0,14*,4,-2,0,0,0
O=C(NC(Cc1ccccc1)C(=O)O)/C(=C/c1ccc(Cl)cc1)NC(=O)c1ccccc1 (stereo not drawn),2,1,-1,20*,11,-2,2,-8,15*
CC1Cc2ccccc2N1C(=O)CSCC(=O)O (stereo not drawn),0,1,x,16*,-2,0,1,-4,-3
Cc1ccc(CSc2ccc3nnc(-c4cccnc4)n3n2)cc1,2,0,x,14*,6,1,0,0,6
COC(=O)[C@H]1C[C@H]2[C@@H]3CC[C@H]4C[C@@H](OC)CC[C@]4(C)[C@H]3CC[C@]2(C)[C@@]2(CCCO2)O1,-4,x,2,49*,-5,1,1,-6,4
Cc1cccc(N/N=C/c2ccc(O)c(O)c2O)c1,7,12,16,70*,-11,7,9.1*,-46,29*
CC(C)(O)c1cn([C@@H]2C[C@@H]3O[C@H](CO)CC[C@@H]3O[C@@H]2CCc2ccc(-c3cccnc3)cc2)nn1,x,x,-4,x,x,x,x,x,x
CC(C)CC#Cc1ccc2c(c1)O[C@H](CN(C)CC1CCOCC1)[C@H](C)CN([C@H](C)CO)S2(=O)=O,x,x,2,x,x,x,x,x,x
CN(Cc1ccccc1)C(=O)c1csc([C@@H]2O[C@H](CO)[C@@H](O)[C@H]2O)n1,0,x,2,-2,-7,4,x,x,x
C[C@@H]1CCCCO[C@H](CN(C)C(=O)Nc2cccc3ccccc23)[C@H](C)CN([C@@H](C)CO)C(=O)c2cc(NC(=O)Nc3ccc(F)cc3)ccc2O1,x,x,-1,x,x,x,x,x,x
CC(C)(O)CNC(=O)C(Cc1ccccc1)N1C(=O)c2ccccc2C1=O (stereo not drawn),3,-2,-2,77*,-6,10,0,0,-6
COC(=O)C1=C(CCc2ccccc2)NC(=O)NC1c1ccc(Cl)cc1 (stereo not drawn),-2,x,1,18*,1,0,2,-5,-7
SMILES,MBD2 inh,NSD2 HMT inh,CASP6 VEID inh,LEDGF integ inh,TDP2 absorb,UHRF1 binding,IN multimer up,TR-FRET interf,IN-LEDGF confirm
O=c1c(OC2OC(CO)C(O)C(O)C2OC2OC(CO)C(O)C(O)C2O)c(-c2ccc(O)cc2)oc2cc(O)cc(O)c12 (stereo not drawn),1,x,46*,19*,-8,1,48*,-170,48*
CCc1ccc(O)c(-c2cc(C(=O)Nc3cccnc3)[nH]n2)c1,3,0,1,15*,2,-1,-3,13,-1
CCOC(=O)c1c(NC(=O)CSc2nnc(CNC(=O)c3ccco3)n2C)sc2c1CCC2,-5,5,11,60*,-19,4,-1,3,-3
COc1cccc(NC(=O)N2C[C@H](O)COC[C@H]3O[C@@H](CC(=O)NCc4ccccc4F)CC[C@@H]32)c1,x,x,-1,x,x,x,x,x,x
O=C(c1ccc2nc(-c3ccco3)c(-c3ccco3)nc2c1)N1CCN(c2ccccc2)CC1,-8,3,x,39*,-15,8,1,-5,14*
CCOc1ccc(C(N)=O)cc1OC,-1,-1,x,1,-7,8,x,x,x
CCC(=O)c1c[nH]c(C(=O)NCCc2ccccn2)c1,-2,5,x,1,-1,-2,x,x,x
Cc1cc(C)cc(NS(=O)(=O)c2cc3[nH]c(=O)c(=O)[nH]c3cc2C)c1,-1,x,5,-5,-3,0,x,x,x
Cc1ccc(C2CC(=O)N3CN(c4ccc(Br)cc4)CSC3=C2C#N)o1 (stereo not drawn),7,x,x,43*,0,41*,9,-43,40*
Cc1nn(-c2cc(C(F)(F)F)ccc2Cl)c2nc(C(F)(F)F)[nH]c(=O)c12,4,-3,x,83*,-7,6,0,1,1
CCOC(=O)[C@]12CCCC=C1N(Cc1ccccc1)C(=O)[C@H](CC(=O)NCc1ccccc1)C2,2,x,-3,1,-8,1,x,x,x
OCC1(CCOc2ccccc2)CCN(Cc2ccncc2)CC1,3,-1,-1,-2,8,1,x,x,x
O=CNc1cc(-c2ccoc2)cn2c(-c3ccc(F)cc3)cnc12,1,5,11,14*,3,-2,0,-2,12
O=C(Nc1cc2c(oc1=O)CCCC2=O)c1cccc(Cl)c1,1,x,x,1,2,-4,x,x,x
